# pIC50: −log10 of the molar value.
# Molecular target: Translocator protein (Rattus norvegicus, UniProt P16257)
# Experiment: Displacement of [3H]PK115 from peripheral benzodiazepine receptor in Sprague-Dawley rat cortical membrane
# Procedure, shortened: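 Male Sprague–Dawley rats, 200–250 g; cerebral cortex homogenized in ice-cold PBS pH 7.4, washed twice by centrifugation at 40,000g. Filtration on PEI-presoaked GF/B filters, scintillation counting. IC50 from 6–10 concentrations in triplicate; mean ± SEM of three determinations.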
# Chain of Translocator protein (P16257 whole entry, looked up): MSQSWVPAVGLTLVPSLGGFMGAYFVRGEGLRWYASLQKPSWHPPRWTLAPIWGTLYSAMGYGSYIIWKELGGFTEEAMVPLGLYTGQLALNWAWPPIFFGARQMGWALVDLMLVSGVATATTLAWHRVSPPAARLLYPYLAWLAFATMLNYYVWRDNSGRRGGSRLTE
row,Structure (SMILES),pIC50
1,COc1ccc(NC(=O)/C=C2\c3nc4ccccc4cc3C(=O)N2c2ccc(Cl)cc2)cc1,7.12
2,CN(C(=O)/C=C1\c2nc3ccccc3cc2C(=O)N1c1ccc(Cl)cc1)c1ccccc1,7.36
3,CN(C(=O)/C=C1\c2nc3ccccc3cc2C(=O)N1c1ccccc1)c1ccc(Cl)cc1,8.00
4,CN(C(=O)/C=C1\c2nc3ccccc3cc2C(=O)N1c1ccc(Cl)cc1)c1ccc(O)cc1,7.13
5,C#CCN(C)C(=O)/C=C1\c2nc3ccccc3cc2C(=O)N1c1ccc(Cl)cc1,6.49
6,CCN(Cc1ccccc1)C(=O)/C=C1\c2nc3ccccc3cc2C(=O)N1c1ccc(Cl)cc1,7.82
7,COc1ccc(N(C)C/C=C2\c3nc4ccccc4cc3C(=O)N2c2ccc(Cl)cc2)cc1,5.63
8,COc1ccc(N(C)C(=O)/C=C2\c3nc4ccccc4cc3C(=O)N2c2ccc(Cl)cc2)cc1,9.05
9,COc1ccc(N(C)C(=O)/C=C2\c3nc4ccccc4cc3C(=O)N2c2ccccc2)cc1,7.92
10,CN(Cc1ccccc1)C(=O)/C=C1\c2nc3ccccc3cc2C(=O)N1c1ccc(Cl)cc1,7.59
11,CN(C(=O)/C=C1\c2nc3ccccc3cc2C(=O)N1c1ccc(Cl)cc1)c1ccc(Cl)cc1,9.21

# Reference: ChEMBL document CHEMBL1142386, “Synthesis and structure-activity relationship studies in peripheral benzodiazepine receptor ligands related to alpidem” (Bioorg Med Chem, 2008)
